Measurements gathered from unrelated publications.
Compare with care: the assays were run in different laboratories. pIC50: −log10 of the molar value.

| SMILES | cell line | assay | setting | quantity | result |
| --- | --- | --- | --- | --- | --- |
| CN1CCN(c2ccc(-c3cnc4[nH]cc(C(=O)c5ccc(F)cc5)c4c3)cc2)CC1 | A549 | cell growth or viability, MTT | 10 µM, 48 h | viability | 73% |
| O=C(O)CCCc1ccc(N(CCCl)CCCl)cc1 | PC-3 | cell growth or viability, CCK-8 | 48 h | pIC50 | < 4.30 |
| COc1ccc(C(=O)c2c[nH]c3ncc(-c4ccc(N5CCN(S(C)(=O)=O)CC5)nc4)cc23)cc1 | A549 | cell growth or viability, MTT | 10 µM, 48 h | viability | 80.2% |
| CCCCCCCCc1ccc(C(=O)Nc2ccccc2C(=O)OCC)cc1 | PC-3 | cell growth or viability, MTT | 72 h | pIC50 | < 4.00 |
| CC(C)(C)OC(=O)N1CCN(c2ccc(-c3cnc4[nH]cc(C(=O)c5ccc(F)cc5)c4c3)cn2)CC1 | A549 | cell growth or viability, MTT | 10 µM, 48 h | viability | 76.3% |
| CCC(=O)Oc1cccc2c1C(=O)C=CC2=O | HFF-1 | cell growth or viability, MTT | 48 h | pIC50 | 5.11 |
| Cc1cc(C)cc(COc2cc3c(cc2OCc2cc(C)cc(C)c2)[C@H]2C[C@](O)(Cc4cn(-c5ccc(S(=O)(=O)F)cc5)nn4)C[C@H](C)N2CC3)c1 | PC-3 | cell growth or viability, MTT | – | pIC50 | 6.41 |
| O=C(O)CCn1cc(C(=O)c2ccc(F)cc2)c2cc(-c3ccc(N4CCNCC4)nc3)cnc21 | A549 | cell growth or viability, MTT | 10 µM, 48 h | viability | 88.5% |
| Nc1nc2c(c(=O)[nH]1)C[C@@H](CCc1ccc(C(=O)N[C@@H](CCC(=O)O)C(=O)O)cc1)CN2 | R2/PCFT4 | cell growth or viability | 96 h, pH 7.2 | pIC50 | 6.61 |
| O=C(c1ccc(F)cc1)c1c[nH]c2ncc(-c3ccnc(N4CCOCC4)c3)cc12 | A549 | cell growth or viability, MTT | 10 µM, 48 h | viability | 94.1% |
| CNC(=O)c1cc(Oc2ccc(NC(=O)Nc3cc(C(C)(C)C)nn3-c3ccc4ncccc4c3)c(F)c2)ccn1 | HUVEC | cell migration | – | pIC50 | 10.66 |
| O=C1C=CC(=O)c2ccccc21 | HFF-1 | cell growth or viability, MTT | 48 h | pIC50 | 4.57 |
| N[C@@H](Cc1ccc(N(CCCl)CCCl)cc1)C(=O)O | PC-3 | cell growth or viability, CCK-8 | 48 h | pIC50 | < 4.30 |
| Nc1nc2sc(CCCCc3ccc(C(=O)N[C@@H](CCC(=O)O)C(=O)O)cc3)cc2c(=O)[nH]1 | R2/PCFT4 | cell growth or viability | 96 h, pH 7.2 | pIC50 | < 6.00 |
| Cc1cc(C)cc(COc2cc3c(cc2OCc2cc(C)cc(C)c2)[C@H]2C[C@](O)(Cc4cn(CC(=O)Nc5ccc(S(=O)(=O)F)cc5)nn4)C[C@H](C)N2CC3)c1 | PC-3 | cell growth or viability, MTT | – | pIC50 | 5.88 |
| CC(=O)O[C@H]1C[C@H](O[C@H]2[C@@H](O)C[C@H](O[C@H]3[C@@H](O)C[C@H](O[C@H]4CC[C@@]5(C)[C@H](CC[C@@H]6[C@@H]5C[C@@H](O)[C@]5(C)[C@@H](C7=CC(=O)OC7)CC[C@]65O)C4)O[C@@H]3C)O[C@@H]2C)O[C@H](C)[C@H]1O[C@@H]1O[C@H](CO)[C@@H](O)[C@H](O)[C@H]1O | A549 | cell growth or viability, MTT | 5 µM, 24 h | inhibition | 74.8% |
| C[C@@H]1C[C@@H]([C@H](O)CC2CC(=O)NC(=O)C2)C(=O)[C@@H](C)C1 | NIH3T3 | cell growth or viability, MTT | 24 h | pIC50 | 6.10 |
